XBP1 UPR activ: activators of adaptive arm of unfolded protein response (XBP1) | CHO-XBP1 luciferase reporter, IRE1-XBP1 UPR activation, luminescence; percent of tunicamycin response, DMSO as zero | activation, % at 20 µM | 0.33% of 330,000 active | AID 463104;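 active = versus positive control, 20 µM dose yields 30% or more activation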;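 also: 100% = tunicamycin at 10 µg/mL and 0% = DMSO only wells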
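Test system: CHO-XBP1 luciferase reporter cells | Buffer or medium: Serum-containing F12 medium, 10% FBS | Schedule: 6 h compound exposure at 37 °C, 5% CO2 | Detection: Steady-Glo luciferase glow luminescence, 10 min after reagent addition | Read-out basis: Activation, % of tunicamycin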
697 NFkB inh: lowers PMA/ionomycin-induced NF-kB signal in 697 B cells; 0.33% of 330,000 active; 697 B-cell NF-kB luciferase reporter, 16 h; inhibition, % at 4 µM; AID 435022; in the data active = inhibition above about 35%
CHOP UPR activ: activators of apoptotic arm of unfolded protein response (CHOP) | CHO-CHOP luciferase reporter, UPR activation, luminescence; percent of tunicamycin response over DMSO baseline | activation, % at 10 µM | 0.34% of 330,000 active;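 active = at 10 µM dose, activation of 40% or more, normalized to positive control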;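 also: 100% = tunicamycin at 10 µg/mL and 0% = DMSO alone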
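Test system: CHO-CHOP cells, stable luciferase reporter of PERK-eIF2a-CHOP signalling | Quantity: 500 CHO-CHOP cells per well | Buffer or medium: F12 plus 10% serum | Compound dosing: 10 µM single point, 0.5% DMSO | Schedule: 6 h compound treatment, 37 °C | Signal: Luciferase luminescence | Control set: Tunicamycin high control, DMSO low control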
CHOP inh: inhibitors of CHOP induction in ER stress response; inhibition, % at 10 µM; 3.8% of 220,000 active; CHO-K1 CHOP-promoter luciferase, tunicamycin-induced, 15-18 h;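 active = compounds that reduced the stress-induced luciferase reporter signal by more than about 70% of percent inhibition, limit read from the data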;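 also: 0% = tunicamycin plus vehicle and 100% = wells without tunicamycin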
Jurkat NFkB inh: lowers PMA/ionomycin-induced NF-kB signal in Jurkat cells | inhibition, % at 4 µM | PMA/ionomycin-induced NF-kB luciferase reporter, luminescence | AID 435003 | 0.53% of 330,000 active; in the data active = inhibition above about 50%
Starred values were filed as active, the others as inactive; . = no result shown. This excerpt belongs to a sample that is enriched for hits.

SMILES	XBP1 UPR activ	697 NFkB inh	CHOP UPR activ	CHOP inh	Jurkat NFkB inh
COc1ccc(-n2nc3c(c2NC(=O)COc2ccccc2F)CS(=O)(=O)C3)cc1	-2.2	8.7	0.7	.	-10.1
Cc1cccc(OCC(=O)N/N=C/c2ccc3c(c2)OCO3)c1	1.9	3.8	0.7	13.6	-2.0
CCCCn1c(=O)c(C(=O)N/N=C/c2ccc(F)cc2)c(O)c2ccccc21	0.8	8.4	-0.4	15.8	-10.1
CCOc1cc([C@@H]2C[C@H]3CN(c4ccccc4)C(=O)[C@]34CCCN24)ccc1OC	-4.2	2.9	0.4	84.2*	20.0
Cc1cc(C)c2[nH]c(C(=O)N3CCC(n4nccc4NC(=O)C4CC4)CC3)c(C)c2c1	-2.7	6.0	-2.0	.	12.4
Cc1cccc(C)c1NC(=O)CSc1nnc([C@H](C)NC(=O)OC(C)(C)C)o1	-1.6	-0.1	-0.6	79.2*	4.5
COC(=O)c1ccccc1NC(=O)CCCn1nc([N+](=O)[O-])cc1C	-1.9	7.2	0.7	4.1	12.5
Fc1ccc(-c2nnc(NC3=NCCCCC3)o2)cc1	-10.5	-95.4	-8.0	75.0*	-16.3
CC1CCCN(C(=O)CN2C(=O)NC(C)(c3ccc4ccccc4c3)C2=O)C1 (configuration not stated)	1.5	15.2	1.2	.	20.5
O=C(CCCn1nnnc1CN1CCOCC1)N1CCC(c2ccccc2Cl)C1 (configuration not stated)	-3.0	-7.3	-2.3	.	-9.0
O/N=C/c1ccc(-c2cc(Cl)ccc2Cl)o1	-3.0	16.7	-3.6	95.6*	7.5
CCOC(=O)C1=C(COc2ccccc2)NC(=O)NC1c1cccc([N+](=O)[O-])c1 (configuration not stated)	-1.5	0.7	0.7	.	-0.9
O=c1[nH]c2ccccc2n1CCC1CCCCC1	0.9	-15.0	1.7	86.4*	-15.4
CC(C)c1ccc2c(c1)CCC1C(C)(CN)CCCC21C (configuration not stated)	.	.	.	102.1*	.
COc1cc(CNC(=O)c2cnc(C)cn2)cc(OC)c1	-4.2	-16.5	-1.1	.	-18.7
O=S(=O)(Cc1ccccc1)N(O)c1ccccc1	-6.9	5.3	0.0	.	-7.6
CCOc1ccc(NC(=O)CNc2ccc(C)cc2Cl)cc1	0.3	17.4	3.0	90.8*	6.7
O=S(=O)(c1ccccc1)c1cnn2c(C(F)(F)F)cc(-c3ccc(F)cc3)nc12	1.6	-5.3	0.3	70.7*	-12.1
CCn1c(SCC(=O)NC2CCCCC2)nc2c(c1=O)SCC2	-2.9	-12.4	-0.9	.	30.8
Cc1ccc(Nc2nc(=O)c3cc([N+](=O)[O-])ccc3s2)cc1	2.9	-19.9	1.7	93.3*	-14.7
Cc1cccc(NC(=O)CN2C(=O)CCS(=O)(=O)c3ccccc32)c1C	-2.9	-19.9	-0.7	.	18.8
CC(C)c1ccc(CNC(=O)CSCC(=O)Nc2ccc3ccccc3c2)cc1	-1.6	0.1	3.0	86.0*	5.0
Cc1c(C(N)=O)sc(N)c1C(=O)OC(C)C	-1.0	-33.3	1.2	15.4	-9.5
O=S(=O)(c1c(F)cccc1F)C1CCN(S(=O)(=O)c2ccc3c(c2)OCCO3)CC1	1.8	-23.1	-0.3	.	5.6
C[C@H]1CN([C@@H](C)CO)C(=O)c2cccc(NC(=O)Nc3ccc(C(F)(F)F)cc3)c2O[C@@H]1CN(C)C(=O)Nc1ccc(F)cc1	5.6	18.9	5.3	.	5.4
SMILES	XBP1 UPR activ	697 NFkB inh	CHOP UPR activ	CHOP inh	Jurkat NFkB inh
Cc1cc(NC(=O)c2sc(Nc3cccc(C(F)(F)F)c3)nc2N)no1	1.0	-0.1	3.8	10.0	-14.9
Cc1ccc(C(=O)c2no[n+]([O-])c2C(=O)c2ccc(C)cc2)cc1	-6.0	4.0	35.8	82.1*	3.5
O=C(Cn1nc(-c2ccccc2)c2ccccc2c1=O)NCCO	2.6	0.3	1.3	.	-8.8
OC(COCc1ccc(Cl)cc1)CN1CCN(CC(O)COCc2ccc(Cl)cc2)CC1 (configuration not stated)	1.9	-10.0	2.1	88.1*	31.8
CCN(CCCNC(=O)C1CCC(=O)N1Cc1ccccc1Cl)c1cccc(C)c1 (configuration not stated)	-0.5	-16.6	0.7	5.6	-32.6
CCC(C)Sc1nnc(CNC(=O)C23CC4CC(CC(C4)C2)C3)n1C1CCCCC1 (configuration not stated)	-1.9	-26.6	-0.1	94.8*	-9.7
NCC(O)COCCC12CC3CC(CC(C3)C1)C2 (configuration not stated)	-1.4	-1.8	-0.6	7.1	-22.8
CCc1nc2ccccc2c(=O)n1NC(=O)c1c(O)c2cccc3c2n(c1=O)CCC3	5.6	4.0	-2.0	94.5*	-9.4
CCOc1cccc(-c2nnc3sc(COc4ccccc4)nn23)c1	-1.0	7.9	1.4	42.7	2.0
Cc1cc2ccccc2n1CCNC(=O)Cc1cccc2ccccc12	-5.8	-16.7	-1.1	71.3*	-17.4
Cc1cc([N+](=O)[O-])nn1CCCC(=O)Nc1cc(Oc2ccc(F)cc2)cc([N+](=O)[O-])c1	0.2	-2.0	-1.4	70.2*	7.9
CCOc1ccccc1NC1c2ccccc2C(=O)N1Cc1ccco1 (configuration not stated)	-2.4	-13.7	1.8	28.1	10.5
COC(=O)c1cccc2c1-c1ccccc1/C2=N/O	2.4	-11.8	-0.8	86.6*	11.2
Cc1csc(SCC(=O)Nc2nc(-c3ccccc3)cs2)n1	-0.3	-27.1	11.0	27.8	-28.8
N#CC(C(=O)Nc1ccc(Cl)cc1)=C1Nc2ccccc2N1	4.3	-16.4	1.5	90.1*	-23.8
Cc1cc(C)nc(SCc2nnc(SCC(=O)Nc3ccc(Cl)c(C(F)(F)F)c3)o2)n1	-1.9	-28.5	0.9	75.5*	-12.8
Cc1cc(C(=O)NCC(=O)OC(C(=O)Nc2cc(C(F)(F)F)ccc2Cl)c2ccccc2)ccc1[N+](=O)[O-] (configuration not stated)	-1.0	17.2	0.6	81.7*	2.4
CCOC(=O)C1=C(C)NC(C)=C(C(=O)OCC)C1c1cn(-c2ccccc2)nc1-c1ccco1	5.3	9.5	1.9	84.5*	-3.6
COc1cc([C@@H]2C[C@H]3CN(c4ccccc4)C(=O)[C@]34CCCN24)cc(OC)c1OC	-3.1	16.0	1.2	78.0*	-1.2
O=C(COc1ccc(Br)cc1Br)NC(=O)NC1CCCC1	2.3	-66.5	3.1	87.2*	-73.2
CCOc1cc(/C=C2/NC(=O)N(CC(=O)Nc3cccc(C)c3)C2=O)ccc1OCC(N)=O	-3.0	10.7	-0.3	14.9	-25.3
Cc1ccc(OCC(=O)NC(=S)Nc2ccc(S(=O)(=O)Nc3cc(C)on3)cc2)c(Br)c1	6.3	1.8	0.4	.	10.1
O=C1Nc2ccccc2Oc2cc([N+](=O)[O-])ccc21	1.7	16.2	-2.4	74.0*	-6.9
